Measurements from ChEMBL document CHEMBL1143827, “In vitro activity of 2,4-diamino-6-[2-(phosphonomethoxy)ethoxy]-pyrimidine against multidrug-resistant hepatitis B virus mutants” (Antimicrob Agents Chemother, 2007).

How the values were obtained:
Hepatitis B virus [1] = assay: Inhibition of wild type HBV replication in Huh7 cells; type: functional, organism-based; details: Huh-7
Outline: (§1)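 Huh7 hepatoma cells were transiently transfected with plasmids carrying 1.1 genome units of wild-type HBV under a chicken beta-actin promoter, then treated with drug across a range starting at 0 μM (up to 100 μM for some drugs). Intracellular HBV DNA was purified and analysed by Southern blot to derive EC50. Values are means of at least three independent experiments, each run in triplicate.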

[2] = Effect on cell viability in human Huh7 cells; type: cell-based, Huh-7
Outline: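 Huh7 cells were exposed to drug, and viability was read as neutral red dye uptake. CC50 is the concentration that cut uptake by 50%, given as mean ± SD of three independent experiments run in quadruplicate.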

Hepatitis B virus [3] = assay: Antiviral activity against wild type HBV assessed as inhibition of replication; type: functional, organism-based; outline: as §1
Hepatitis B virus [4] = assay: Antiviral activity against adenofir-resistant HBV with reverse transcriptase N236T mutant assessed as inhibition of replication; type: functional, organism-based
Outline: (§2)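 Huh7 cells transiently transfected with plasmids carrying 1.1 genome units of mutant or wild-type HBV under the chicken beta-actin promoter. Drug range was 0 to 100 μM for PMEO-DAPym, lamivudine, adefovir and tenofovir. Intracellular HBV DNA was purified and analysed by Southern blot to give EC50. Values are means of at least three independent experiments, each run in triplicate.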

Hepatitis B virus [5] = assay: Fold resistance, ratio of lamivudine-resistant HBV with reverse transcriptase V173L/L180/M204V mutant to wild-type HBV genotype H; type: functional
Outline: (§3)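 Each mutant and its corresponding wild-type strain were transfected into Huh7 cells and treated in parallel with the same drug concentration range, with HBV DNA read by Southern blot. Fold resistance = mutant EC50 / corresponding wild-type EC50. Uses means of at least three independent experiments, each in triplicate.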

Hepatitis B virus [6] = assay: Fold resistance, ratio of Lamivudine -adenofir-resistant HBV with reverse transcriptase V173L/L180M/A181V mutant to wildtype HBV genotype E; type: functional; outline: as §3
Hepatitis B virus [7] = assay: Fold resistance, ratio of Lamivudine -adenofir-resistant with HBV reverse transcriptase V173L/L180M/A181V/M204V mutant to wildtype HBV genotype E; type: functional; outline: as §3
Hepatitis B virus [8] = assay: Fold resistance, ratio of lamivudine -adenofir-resistant with HBV reverse transcriptase V173L/L180M/A181V/M204V/N236T mutant to wild-type HBV genotype E; type: functional; outline: as §3
Hepatitis B virus [9] = assay: Fold resistance, ratio of Lamivudine -adenofir-resistant with HBV reverse transcriptase V173L/L180M/A181V/N236T mutant to wildtype HBV genotype E; type: functional; outline: as §3
Hepatitis B virus [10] = assay: Fold resistance, ratio of entecavir-resistant HBV with reverse transcriptase L180M/S202G/M204V mutant to wild-type HBV genotype H; type: functional; outline: as §3
Hepatitis B virus [11] = assay: Antiviral activity against lamivudine-resistant HBV with reverse transcriptase L180M/M204V mutant assessed as inhibition of replication; type: functional, organism-based; outline: as §2
Hepatitis B virus [12] = assay: Antiviral activity against lamivudine-adefovir-resistant HBV with reverse transcriptase L180M/M204V/N236T mutant assessed as inhibition of replication; type: functional, organism-based; outline: as §2
Hepatitis B virus [13] = assay: Fold resistance, ratio of EC50 for adenofir-resistant HBV with reverse transcriptase N236T mutant to EC50 for wild-type HBV; type: functional; outline: as §3
Hepatitis B virus [14] = assay: Fold resistance, ratio of EC50 for lamivudine-resistant HBV with reverse transcriptase L180M/M204V mutant to EC50 for wild-type HBV; type: functional; outline: as §3
Hepatitis B virus [15] = assay: Fold resistance, ratio of EC50 for lamivudine-adefovir-resistant HBV with reverse transcriptase L180M/M204V/N236T mutant to EC50 for wild-type HBV; type: functional; outline: as §3
Hepatitis B virus [16] = assay: Antiviral activity against wild type HBV genotype H assessed as inhibition of replication; type: functional, organism-based; outline: as §1
Hepatitis B virus [17] = assay: Antiviral activity against wild type HBV genotype E assessed as inhibition of replication; type: functional, organism-based; outline: as §1
Hepatitis B virus [18] = assay: Antiviral activity against lamivudine-resistant HBV with reverse transcriptase L180M/M204V mutant; type: functional, organism-based; outline: as §2
Hepatitis B virus [19] = assay: Antiviral activity against lamivudine-resistant HBV with reverse transcriptase L180M/A181V mutant; type: functional, organism-based; outline: as §2
Hepatitis B virus [20] = assay: Antiviral activity against lamivudine-resistant HBV with reverse transcriptase V173L/L180/M204V mutant; type: functional, organism-based; outline: as §2
Hepatitis B virus [21] = assay: Antiviral activity against lamivudine-adenofir-resistant HBV with reverse transcriptase V173L/L180M/A181V mutant; type: functional, organism-based; outline: as §2
Hepatitis B virus [22] = assay: Antiviral activity against Lamivudine -adenofir-resistant HBV with reverse transcriptase V173L/L180M/A181V/M204V mutant; type: functional, organism-based; outline: as §2
Hepatitis B virus [23] = assay: Antiviral activity against Lamivudine -adenofir-resistant HBV with reverse transcriptase V173L/L180M/A181V/M204V/N236T mutant; type: functional, organism-based; outline: as §2
Hepatitis B virus [24] = assay: Antiviral activity against lamivudine-adenofir-resistant HBV with reverse transcriptase V173L/L180M/A181V/N236T mutant; type: functional, organism-based; outline: as §2
Hepatitis B virus [25] = assay: Antiviral activity against entecavir-resistant HBV with reverse transcriptase L180M/S202G/M204V mutant; type: functional, organism-based; outline: as §2
Hepatitis B virus [26] = assay: Fold resistance, ratio of lamivudine-resistant HBV with reverse transcriptase L180M/M204V mutant to wild-type HBV genotype E; type: functional; outline: as §3
Hepatitis B virus [27] = assay: Fold resistance, ratio of lamivudine-resistant HBV with reverse transcriptase L180M/A181V mutant to wild-type HBV genotype E; type: functional; outline: as §3

SMILES: Nc1cc(OCCOCP(=O)(O)O)nc(N)n1
- EC50 (Hepatitis B virus [1]): 4.9 µM
- CC50 [2]: > 1000 µM
- EC50 (Hepatitis B virus [3]): 4 µM
- EC50 (Hepatitis B virus [4]): 4.5 µM
- Ratio EC50 (Hepatitis B virus [5]): 0.9
- Ratio EC50 (Hepatitis B virus [6]): 4.3
- Ratio EC50 (Hepatitis B virus [7]): 3.2
- Ratio EC50 (Hepatitis B virus [8]): 2.1
- Ratio EC50 (Hepatitis B virus [9]): 5.1
- Ratio EC50 (Hepatitis B virus [10]): 1
- EC50 (Hepatitis B virus [11]): 4.7 µM
- EC50 (Hepatitis B virus [12]): 5.7 µM
- Ratio EC50 (Hepatitis B virus [13]): 1.1
- Ratio EC50 (Hepatitis B virus [14]): 1.2
- Ratio EC50 (Hepatitis B virus [15]): 1.4
- EC50 (Hepatitis B virus [16]): 4.4 µM
- EC50 (Hepatitis B virus [17]): 5.6 µM
- EC50 (Hepatitis B virus [18]): 5.3 µM
- EC50 (Hepatitis B virus [19]): 27 µM
- EC50 (Hepatitis B virus [20]): 4.1 µM
- EC50 (Hepatitis B virus [21]): 24 µM
- EC50 (Hepatitis B virus [22]): 18 µM
- EC50 (Hepatitis B virus [23]): 12 µM
- EC50 (Hepatitis B virus [24]): 29 µM
- EC50 (Hepatitis B virus [25]): 4.5 µM
- Ratio EC50 (Hepatitis B virus [26]): 0.9
- Ratio EC50 (Hepatitis B virus [27]): 4.8

SMILES: CC(C)(C)C(=O)OCOP(=O)(COCCn1cnc2c(N)ncnc21)OCOC(=O)C(C)(C)C [ADEFOVIR DIPIVOXIL]
- EC50 (Hepatitis B virus [1]): 13 µM
- CC50 [2]: 365 µM
- EC50 (Hepatitis B virus [3]): 15.8 µM
- EC50 (Hepatitis B virus [4]): 50.3 µM
- Ratio EC50 (Hepatitis B virus [5]): 0.7
- Ratio EC50 (Hepatitis B virus [6]): 4.8
- Ratio EC50 (Hepatitis B virus [7]): 4
- Ratio EC50 (Hepatitis B virus [8]): 7.7
- Ratio EC50 (Hepatitis B virus [9]): >10
- Ratio EC50 (Hepatitis B virus [10]): 1.1
- EC50 (Hepatitis B virus [11]): 15.5 µM
- EC50 (Hepatitis B virus [12]): 100 µM
- Ratio EC50 (Hepatitis B virus [13]): 3.2
- Ratio EC50 (Hepatitis B virus [14]): 0.98
- Ratio EC50 (Hepatitis B virus [15]): 6.3
- EC50 (Hepatitis B virus [16]): 13.6 µM
- EC50 (Hepatitis B virus [17]): 10 µM
- EC50 (Hepatitis B virus [18]): 15 µM
- EC50 (Hepatitis B virus [19]): 27 µM
- EC50 (Hepatitis B virus [20]): 9.8 µM
- EC50 (Hepatitis B virus [21]): 48 µM
- EC50 (Hepatitis B virus [22]): 40 µM
- EC50 (Hepatitis B virus [23]): 77 µM
- EC50 (Hepatitis B virus [24]): > 100 µM
- EC50 (Hepatitis B virus [25]): 15 µM
- Ratio EC50 (Hepatitis B virus [26]): 1.5
- Ratio EC50 (Hepatitis B virus [27]): 2.7

SMILES: C=C1[C@H](CO)[C@@H](O)C[C@@H]1n1cnc2c(=O)[nH]c(N)nc21.O [ENTECAVIR]
- EC50 (Hepatitis B virus [1]): 0.3 µM
- CC50 [2]: 125 µM
- EC50 (Hepatitis B virus [3]): 0.8 µM
- EC50 (Hepatitis B virus [4]): 0.7 µM
- Ratio EC50 (Hepatitis B virus [5]): 43
- Ratio EC50 (Hepatitis B virus [6]): 50
- Ratio EC50 (Hepatitis B virus [7]): >=800
- Ratio EC50 (Hepatitis B virus [8]): 461
- Ratio EC50 (Hepatitis B virus [9]): 9
- Ratio EC50 (Hepatitis B virus [10]): 210
- EC50 (Hepatitis B virus [11]): 5 µM
- EC50 (Hepatitis B virus [12]): 5 µM
- Ratio EC50 (Hepatitis B virus [13]): 0.88
- Ratio EC50 (Hepatitis B virus [14]): 6.25
- Ratio EC50 (Hepatitis B virus [15]): 6.25
- EC50 (Hepatitis B virus [16]): 0.09 µM
- EC50 (Hepatitis B virus [17]): 0.06 µM
- EC50 (Hepatitis B virus [18]): 10.5 µM
- EC50 (Hepatitis B virus [19]): 1.5 µM
- EC50 (Hepatitis B virus [20]): 3.7 µM
- EC50 (Hepatitis B virus [21]): 2.75 µM
- EC50 (Hepatitis B virus [22]): ≥ 50 µM
- EC50 (Hepatitis B virus [23]): 25.4 µM
- EC50 (Hepatitis B virus [24]): 0.5 µM
- EC50 (Hepatitis B virus [25]): 18 µM
- Ratio EC50 (Hepatitis B virus [26]): 175
- Ratio EC50 (Hepatitis B virus [27]): 28

SMILES: Nc1ccn([C@@H]2CS[C@H](CO)O2)c(=O)n1 [LAMIVUDINE]
- EC50 (Hepatitis B virus [1]): 1 µM
- CC50 [2]: > 1000 µM
- EC50 (Hepatitis B virus [3]): 2.48 µM
- EC50 (Hepatitis B virus [4]): 2.65 µM
- Ratio EC50 (Hepatitis B virus [5]): >156
- Ratio EC50 (Hepatitis B virus [6]): 1000
- Ratio EC50 (Hepatitis B virus [7]): >1000
- Ratio EC50 (Hepatitis B virus [8]): >1000
- Ratio EC50 (Hepatitis B virus [9]): >1000
- Ratio EC50 (Hepatitis B virus [10]): >156
- EC50 (Hepatitis B virus [11]): > 100 µM
- EC50 (Hepatitis B virus [12]): > 100 µM
- Ratio EC50 (Hepatitis B virus [13]): 1.06
- Ratio EC50 (Hepatitis B virus [14]): >40
- Ratio EC50 (Hepatitis B virus [15]): >40
- EC50 (Hepatitis B virus [16]): 0.64 µM
- EC50 (Hepatitis B virus [17]): 0.1 µM
- EC50 (Hepatitis B virus [18]): > 100 µM
- EC50 (Hepatitis B virus [19]): 80 µM
- EC50 (Hepatitis B virus [20]): > 100 µM
- EC50 (Hepatitis B virus [21]): 100 µM
- EC50 (Hepatitis B virus [22]): > 100 µM
- EC50 (Hepatitis B virus [23]): > 100 µM
- EC50 (Hepatitis B virus [24]): > 100 µM
- EC50 (Hepatitis B virus [25]): > 100 µM
- Ratio EC50 (Hepatitis B virus [26]): >1000
- Ratio EC50 (Hepatitis B virus [27]): 800

SMILES: C[C@H](Cn1cnc2c(N)ncnc21)OCP(=O)(O)O [TENOFOVIR ANHYDROUS]
- EC50 (Hepatitis B virus [1]): 16 µM
- CC50 [2]: > 1000 µM
- EC50 (Hepatitis B virus [3]): 10.3 µM
- EC50 (Hepatitis B virus [4]): 46 µM
- Ratio EC50 (Hepatitis B virus [5]): 1.2
- Ratio EC50 (Hepatitis B virus [6]): 1.6
- Ratio EC50 (Hepatitis B virus [7]): 1.8
- Ratio EC50 (Hepatitis B virus [8]): 1.8
- Ratio EC50 (Hepatitis B virus [9]): 1.1
- Ratio EC50 (Hepatitis B virus [10]): 2
- EC50 (Hepatitis B virus [11]): 35.2 µM
- EC50 (Hepatitis B virus [12]): 45.5 µM
- Ratio EC50 (Hepatitis B virus [13]): 4.5
- Ratio EC50 (Hepatitis B virus [14]): 3.4
- Ratio EC50 (Hepatitis B virus [15]): 4.4
- EC50 (Hepatitis B virus [16]): 13.6 µM
- EC50 (Hepatitis B virus [17]): 25 µM
- EC50 (Hepatitis B virus [18]): 27 µM
- EC50 (Hepatitis B virus [19]): 36 µM
- EC50 (Hepatitis B virus [20]): 16 µM
- EC50 (Hepatitis B virus [21]): 42 µM
- EC50 (Hepatitis B virus [22]): 45 µM
- EC50 (Hepatitis B virus [23]): 46 µM
- EC50 (Hepatitis B virus [24]): 28 µM
- EC50 (Hepatitis B virus [25]): 27 µM
- Ratio EC50 (Hepatitis B virus [26]): 1.1
- Ratio EC50 (Hepatitis B virus [27]): 1.4
